≈ marks a conversion by molar mass, not a printed value.
Experiments:
Artemia = experiment: Toxicity in brine shrimp; format: organism-based; details: in vivo
In short: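 Brine shrimp lethality test (BST) on brine shrimp larvae, run routinely on extracts, fractions and isolated compounds, with lethality as the read-out.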

A549 = experiment: Cytotoxicity against human A549 cells after 7 days by MTT assay; format: functional; details: A549, 168 h, read-out: ED50 (the source's name)
In short: (§1)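 Seven-day in vitro MTT cytotoxicity test on human tumour lines, run with adriamycin as positive control under standard protocols. Cell line origins: A-549 lung carcinoma, MCF-7 breast carcinoma, HT-29 colon adenocarcinoma, A-498 kidney carcinoma, PC-3 prostate adenocarcinoma, MIA PaCa-2 pancreatic carcinoma.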

MCF7 = experiment: Cytotoxicity against human MCF7 cells after 7 days by MTT assay; format: functional; details: MCF7, 168 h, read-out: ED50 (the source's name); in short: as §1
HT-29 = experiment: Cytotoxicity against human HT-29 cells after 7 days by MTT assay; format: functional; in short: as §1
PC-3 = experiment: Cytotoxicity against human PC-3 cells after 7 days by MTT assay; format: functional; in short: as §1
MIA PaCa-2 = experiment: Cytotoxicity against human MIA PaCa2 cells after 7 days by MTT assay; format: functional; in short: as §1
A498 = experiment: Cytotoxicity against human A-498 cells after 7 days by MTT assay; format: functional; details: A498, 168 h, read-out: ED50 (the source's name); in short: as §1

SMILES | LC50 (Artemia) | EC50 (A549) | EC50 (MCF7) | ED50 (HT-29) | ED50 (PC-3) | ED50 (MIA PaCa-2) | EC50 (A498) | EC50 (HT-29; Homo sapiens, HT-29, 168 h, read-out: ED50 (the source's name)) | EC50 (PC-3; Homo sapiens, PC-3, 168 h, read-out: ED50 (the source's name)) | EC50 (MIA PaCa-2; Homo sapiens, MIA PaCa-2, 168 h, read-out: ED50 (the source's name))
CCCCCCCCCC[C@@H](O)[C@H]1CC[C@@H]([C@H]2CC[C@H]([C@H](O)CCCCC(O)CCCCC[C@@H](O)CC3=C[C@H](C)OC3=O)O2)O1 (stereo not given in full) | 7 ×10⁻² ug/ml | 1.54 µg/mL (≈ 2.41 µM) | 3.79 µg/mL (≈ 5.93 µM) | 1.54 ×10⁻⁶ ug/ml | 2.01 ×10⁻⁴ ug/ml | 2.01 ×10⁻⁴ ug/ml | 0.0362 µg/mL (≈ 0.0567 µM) |  |  | 
CCCCCCCCCC[C@@H](O)[C@H]1CC[C@H]([C@H]2C[C@@H](O)[C@H]([C@H](O)CCCCCCCCCC[C@@H](O)CC3=C[C@H](C)OC3=O)O2)O1 [ASIMITRIN] | 2.07 ×10⁻² ug/ml | 1.19 µg/mL (≈ 1.86 µM) | 2.12 µg/mL (≈ 3.32 µM) | 1.19 ×10⁻⁴ ug/ml | 1.72 ×10⁻⁶ ug/ml | 2.11 ×10⁻⁴ ug/ml | 0.75 µg/mL (≈ 1.17 µM) |  |  | 
COc1cccc2c1C(=O)c1c(O)c3c(c(O)c1C2=O)C[C@@](O)(C(=O)CO)C[C@@H]3O[C@H]1C[C@H](N)[C@H](O)[C@H](C)O1 [DOXORUBICIN] |  | 0.00622 µg/mL (≈ 0.0114 µM) | 0.953 µg/mL (≈ 1.75 µM) |  |  |  | 0.00286 µg/mL (≈ 0.00526 µM) | 0.0287 µg/mL (≈ 0.0528 µM) | 0.0577 µg/mL (≈ 0.106 µM) | 0.0061 µg/mL (≈ 0.0112 µM)

From ChEMBL document CHEMBL1142577, “Asimitrin and 4-hydroxytrilobin, new bioactive annonaceous acetogenins from the seeds of Asimina triloba possessing a bis-tetrahydrofuran ring” (J Nat Prod, 2005)
